Results as given in ChEMBL document CHEMBL3596186, “Synthesis and biological evaluation of diarylthiazole derivatives as antimitotic and antivascular agents with potent antitumor activity” (Bioorg Med Chem, 2015).
pIC50: −log10 of the molar value.

Key:
HepG2 [1] = test: Cell cycle arrest in human HepG2 cells assessed as accumulation at G1 phase at 1 uM after 24 hrs by flow cytometry (reference value: 62.74%); assay type: functional
SK-OV-3 = test: Antiproliferative activity against human SKOV3 cells after 48 hrs by MTT assay; assay type: functional, cell-based; conditions: SK-OV-3, 48 h
How it was run: (§1)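 HCT116, HepG2, SMMC-7721, SK-OV-3 and A2780s grown in DMEM; A549 and MCF-7 in RPMI-1640; all with 10% FBS and penicillin/streptomycin at 37 °C, 5% CO2. Log-phase cells at 40,000-50,000 cells/mL treated with graded concentrations for 48 h. MTT 3 h, DMSO solubilization, A570. IC50 from percent growth versus untreated control; mean ± SEM of ≥3 independent dose-response experiments.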

HCT-116 [2] = test: Induction of apoptosis in human HCT116 cells assessed as early apoptotic cells at 0.5 uM after 24 hrs by annexin V/propidium iodide staining-based flow cytometry (reference value: 2.83%); assay type: functional
How it was run: (§2)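 HCT116 cells treated with compound or DMSO for 24 or 48 h, trypsinized, washed twice in PBS and dual-stained with annexin-V and PI. Analysed by flow cytometry: early apoptotic cells scored as annexin-V+/PI−, late apoptotic cells as annexin-V+/PI+.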

HCT-116 [3] = test: Cell cycle arrest in human HCT116 cells assessed as accumulation at G1 phase at 0.5 uM after 24 hrs by flow cytometry (reference value: 53.98%); assay type: functional
A549 [4] = test: Antiproliferative activity against human A549 cells after 48 hrs by MTT assay; assay type: functional, cell-based; conditions: A549, 48 h; how it was run: as §1
HCT-116 [5] = test: Induction of apoptosis in human HCT116 cells assessed as viable cells at 1 uM after 48 hrs by annexin V/propidium iodide staining-based flow cytometry (reference value: 92%); assay type: functional; conditions: HCT-116, 48 h, read-out: Activity
HCT-116 [6] = test: Induction of apoptosis in human HCT116 cells assessed as necrotic cells at 0.2 uM after 24 hrs by annexin V/propidium iodide staining-based flow cytometry (reference value: 3.49%); assay type: functional
[7] = Antiproliferative activity against human […] cells after 48 hrs by MTT assay; assay type: functional, cell-based; how it was run: as §1
HCT-116 [8] = test: Cell cycle arrest in human HCT116 cells assessed as accumulation at G1 phase at 0.2 uM after 24 hrs by flow cytometry (reference value: 53.98%); assay type: functional
HCT-116 [9] = test: Cell cycle arrest in human HCT116 cells assessed as accumulation at S phase at 1 uM after 24 hrs by flow cytometry (reference value: 25.66%); assay type: functional
HepG2 [10] = test: Induction of apoptosis in human HepG2 cells assessed as early apoptotic cells at 0.5 uM after 24 hrs by annexin V/propidium iodide staining-based flow cytometry (reference value: 0.87%); assay type: functional
HepG2 [11] = test: Induction of apoptosis in human HepG2 cells assessed as necrotic cells at 0.5 uM after 48 hrs by annexin V/propidium iodide staining-based flow cytometry (reference value: 1.59%); assay type: functional
HepG2 [12] = test: Induction of apoptosis in human HepG2 cells assessed as early apoptotic cells at 0.5 uM after 48 hrs by annexin V/propidium iodide staining-based flow cytometry (reference value: 0.87%); assay type: functional
HCT-116 [13] = test: Induction of apoptosis in human HCT116 cells assessed as late apoptotic cells at 0.2 uM after 48 hrs by annexin V/propidium iodide staining-based flow cytometry (reference value: 1.71%); assay type: functional; how it was run: as §2
[14] = Antiproliferative activity against human doxorubicin-resistant MCF7 cells after 48 hrs by MTT assay; assay type: functional, cell-based; conditions: MCF7, 48 h
How it was run: (§3)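 MCF-7/ADR (doxorubicin-resistant) and A549/T (taxol-resistant) cells in RPMI-1640 with 10% FBS and penicillin/streptomycin. Log-phase cells at 40,000-50,000 cells/mL exposed to graded concentrations for 48 h. MTT 3 h, DMSO solubilization, absorbance 570 nm. IC50 from percent growth versus untreated control; mean ± SEM of ≥3 independent experiments.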

HCT-116 [15] = test: Cell cycle arrest in human HCT116 cells assessed as accumulation at G2/M phase at 0.5 uM after 24 hrs by flow cytometry (reference value: 20.36%); assay type: functional
HCT-116 [16] = test: Induction of apoptosis in human HCT116 cells assessed as late apoptotic cells at 0.2 uM after 24 hrs by annexin V/propidium iodide staining-based flow cytometry (reference value: 1.71%); assay type: functional; how it was run: as §2
HepG2 [17] = test: Induction of apoptosis in human HepG2 cells assessed as viable cells at 0.2 uM after 48 hrs by annexin V/propidium iodide staining-based flow cytometry (reference value: 89.8%); assay type: functional; conditions: HepG2, 48 h, read-out: Activity
HepG2 [18] = test: Cell cycle arrest in human HepG2 cells assessed as accumulation at G1 phase at 0.2 uM after 24 hrs by flow cytometry (reference value: 62.74%); assay type: functional
NCI-H1975 = test: Antiproliferative activity against human gefitinib-resistant NCI-H1975 cells after 48 hrs by MTT assay; assay type: functional, cell-based; conditions: NCI-H1975, 48 h
HepG2 [19] = test: Cell cycle arrest in human HepG2 cells assessed as accumulation at S phase at 0.5 uM after 24 hrs by flow cytometry (reference value: 23.97%); assay type: functional
HCT-116 [20] = test: Cell cycle arrest in human HCT116 cells assessed as accumulation at G1 phase at 1 uM after 24 hrs by flow cytometry (reference value: 53.98%); assay type: functional
A549 [21] = test: Antiproliferative activity against human taxol-resistant A549 cells after 48 hrs by MTT assay; assay type: functional, cell-based; conditions: A549, 48 h; how it was run: as §3
HepG2 [22] = test: Induction of apoptosis in human HepG2 cells assessed as late apoptotic cells at 0.5 uM after 24 hrs by annexin V/propidium iodide staining-based flow cytometry (reference value: 3.74%); assay type: functional
HCT-116 [23] = test: Induction of apoptosis in human HCT116 cells assessed as necrotic cells at 0.5 uM after 48 hrs by annexin V/propidium iodide staining-based flow cytometry (reference value: 3.49%); assay type: functional
HepG2 [24] = test: Cell cycle arrest in human HepG2 cells assessed as accumulation at G2/M phase at 1 uM after 24 hrs by flow cytometry (reference value: 11.29%); assay type: functional

Compound: CCOc1ccc(-c2nc(N)sc2-c2cc(OC)c(OC)c(OC)c2)cc1
- Activity (HepG2 [1]): 8.69%
- pIC50 (SK-OV-3): 7.85
- Activity (HCT-116 [2]): 11.2%
- Activity (HCT-116 [3]): 11.45%
- pIC50 (A549 [4]): 7.08
- viability at 1 µM (HCT-116 [5]): 20.2%
- Activity (HCT-116 [6]): 3.69%
- pIC50 [7]: 7.64
- Activity (HCT-116 [8]): 29.2%
- Activity (HCT-116 [9]): 7.71%
- Activity (HepG2 [10]): 11.2%
- Activity (HepG2 [11]): 0.7%
- Activity (HepG2 [12]): 65.3%
- Activity (HCT-116 [13]): 23.4%
- pIC50 [14]: 6.72
- Activity (HCT-116 [15]): 68.04%
- Activity (HCT-116 [16]): 8.08%
- viability at 0.2 µM (HepG2 [17]): 28.5%
- Activity (HepG2 [18]): 50.57%
- pIC50 (NCI-H1975): 6.66
- Activity (HepG2 [19]): 7.29%
- Activity (HCT-116 [20]): 13.06%
- pIC50 (A549 [21]): 7.37
- Activity (HepG2 [22]): 7.86%
- Activity (HCT-116 [23]): 4.36%
- Activity (HepG2 [24]): 83.67%
